From PubChem BioAssay AID624038 (The Scripps Research Institute Molecular Screening Center, 2012)
Hit rate of the full screen: of about 360,000 compounds, about 1,100 (0.31%) were called active. This excerpt belongs to a sample that is enriched for actives. A number with no mark means an inactive call.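 How the source made its calls: active means activation above the run cutoff, the mean activation of all test compounds plus 3 SD (cut at about 18% in these data); inactive means the rest.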

Molecular target: Muscarinic acetylcholine receptor M5 (Homo sapiens) (UniProt P08912)
Sequence (P08912 whole entry, looked up): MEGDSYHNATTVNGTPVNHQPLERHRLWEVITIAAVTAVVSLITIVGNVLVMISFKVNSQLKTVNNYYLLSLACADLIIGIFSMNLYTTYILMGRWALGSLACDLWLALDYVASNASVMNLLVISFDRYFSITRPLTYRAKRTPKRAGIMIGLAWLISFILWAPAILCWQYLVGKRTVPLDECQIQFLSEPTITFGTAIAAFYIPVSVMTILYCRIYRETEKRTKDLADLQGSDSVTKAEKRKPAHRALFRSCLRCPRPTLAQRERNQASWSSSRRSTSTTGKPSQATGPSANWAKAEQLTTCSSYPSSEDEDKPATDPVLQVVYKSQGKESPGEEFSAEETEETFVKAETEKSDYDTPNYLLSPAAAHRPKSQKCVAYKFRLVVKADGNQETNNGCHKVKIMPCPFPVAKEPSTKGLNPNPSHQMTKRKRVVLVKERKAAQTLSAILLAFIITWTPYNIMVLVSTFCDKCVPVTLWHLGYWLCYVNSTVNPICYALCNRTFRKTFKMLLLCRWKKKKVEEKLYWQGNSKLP
Assay: CHRM5 PAMs potentiating acetylcholine calcium signal – CHO-K1 cells, Fluo-8 calcium fluorescence, primary screen (AID 624038)
Conditions: CHO-K1 hM5, Fluo-8 calcium, ACh EC20 PAM; at 3 µM; stronger effect = higher value; 0% = ACh EC20, 100% = ACh EC100
In short: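 system = human M5 receptor in CHO-K1 cells | compound = one concentration, 3 µM final (nominal) | schedule = Post-acetylcholine fluorescence recording 140 s | signal = Fluo-8 calcium dye fluorescence, kinetic read | benchmarks = low control EC20 acetylcholine (0%), high control EC100 acetylcholine (100%) | repeats = singlicate, one well per test compound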

SMILES	activation
COC(=O)CN(CCCl)P1(=O)OCCCN1CCCl (stereo not given)	-10.4%
CC=C(C)C(=O)OC1CCN2CC=C(COC(=O)C(O)(C(C)OC)C(C)(C)O)C12 (stereo not given)	19.2% (active)
COc1ccc(-n2c(-c3ccccc3)nc3ccccc3c2=O)cc1	14.8%
CCOP(=S)(OCC)SCOC(=O)NCC(=O)OC	0.05%
O=[N+]([O-])c1cnc2ccc3ccccc3c2c1	3.69%
